# ChEMBL document CHEMBL1157638, “Fluorescent epigenetic small molecule induces expression of the tumor suppressor ras-association domain family 1A and inhibits human prostate xenograft” (J Med Chem, 2010)
# Key:
# MOLT-4 = assay: Growth inhibition of human MOLT4 cells assessed as cell growth at 100 nM relative to untreated control; type: functional; settings: read-out: Activity
# HOP-92 [1] = assay: Growth inhibition of human HOP92 cells assessed as cell growth at 100 nM relative to untreated control; type: functional; settings: read-out: Activity
# Summary of the method: (§1)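 Run externally at the National Cancer Institute as a 59-cell-line panel screen, with concentrations up to 100 μM. Growth was scored relative to control, where negative growth or total cell kill was possible. Data are in the Supporting Information.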
# OVCAR-5 [2] = assay: Growth inhibition of human OVCAR5 cells assessed as cell growth at 100 nM relative to untreated control; type: functional; settings: read-out: Activity
# HL-60(TB) [3] = assay: Growth inhibition of human HL-60(TB) cells assessed as cell growth at 1 uM relative to untreated control; type: functional; settings: read-out: Activity
# HOP-92 [4] = assay: Growth inhibition of human HOP92 cells assessed as cell growth at 1 uM relative to untreated control; type: functional; settings: read-out: Activity; summary of the method: as §1
# SW-620 [5] = assay: Growth inhibition of human SW620 cells assessed as cell growth at 1 uM relative to untreated control; type: functional; settings: read-out: Activity
# SF-539 = assay: Growth inhibition of human SF539 cells assessed as cell growth at 1 uM relative to untreated control; type: functional; settings: read-out: Activity
# LOX IMVI [6] = assay: Growth inhibition of human LOXIMVI cells assessed as cell growth at 1 uM relative to untreated control; type: functional; settings: read-out: Activity
# Malme-3M = assay: Growth inhibition of human MALME-3M cells assessed as cell growth at 1 uM relative to untreated control; type: functional; settings: read-out: Activity
# SK-MEL-2 = assay: Growth inhibition of human SK-MEL-2 cells assessed as cell growth at 1 uM relative to untreated control; type: functional; settings: read-out: Activity
# SK-MEL-28 = assay: Growth inhibition of human SK-MEL-28 cells assessed as cell growth at 1 uM relative to untreated control; type: functional; settings: read-out: Activity
# UACC-257 [7] = assay: Growth inhibition of human UACC257 cells assessed as cell growth at 1 uM relative to untreated control; type: functional; settings: read-out: Activity
# OVCAR-8 = assay: Growth inhibition of human OVCAR8 cells assessed as cell growth at 1 uM relative to untreated control; type: functional; settings: read-out: Activity
# MDA-MB-231 = assay: Growth inhibition of human MDA-MB-231 cells assessed as cell growth at 1 nM relative to untreated control; type: functional; settings: read-out: Activity
# K562 = assay: Growth inhibition of human K562 cells assessed as cell growth at 10 nM relative to untreated control; type: functional; settings: read-out: Activity
# EKVX [8] = assay: Growth inhibition of human EKVX cells assessed as cell growth at 10 nM relative to untreated control; type: functional; settings: read-out: Activity; summary of the method: as §1
# NCI-H460 = assay: Growth inhibition of human NCI-H460 cells assessed as cell growth at 10 nM relative to untreated control; type: functional; settings: read-out: Activity
# NCI-H522 = assay: Growth inhibition of human NCI-H522 cells assessed as cell growth at 10 nM relative to untreated control; type: functional; settings: read-out: Activity
# 786-0 [9] = assay: Growth inhibition of human 786-0 cells assessed as cell growth at 1 uM relative to untreated control; type: functional; settings: read-out: Activity
# RXF 393 = assay: Growth inhibition of human RXF393 cells assessed as cell growth at 1 uM relative to untreated control; type: functional; settings: read-out: Activity
# BT-549 = assay: Growth inhibition of human BT549 cells assessed as cell growth at 1 uM relative to untreated control; type: functional; settings: read-out: Activity
# CCRF-CEM = assay: Growth inhibition of human CCRF-CEM cells assessed as cell growth at 10 uM relative to untreated control; type: functional; settings: read-out: Activity
# HCC 2998 = assay: Growth inhibition of human HCC2998 cells assessed as cell growth at 10 uM relative to untreated control; type: functional; settings: read-out: Activity; summary of the method: as §1
# SW-620 [10] = assay: Growth inhibition of human SW620 cells assessed as cell growth at 10 uM relative to untreated control; type: functional; settings: read-out: Activity
# SF-268 [11] = assay: Growth inhibition of human SF268 cells assessed as cell growth at 10 uM relative to untreated control; type: functional; settings: read-out: Activity
# OVCAR-3 = assay: Growth inhibition of human OVCAR-3 cells assessed as cell growth at 10 uM relative to untreated control; type: functional; settings: read-out: Activity
# HL-60(TB) [12] = assay: Growth inhibition of human HL-60(TB) cells; type: functional; settings: read-out: LC50 (the source's name)
# SR = assay: Growth inhibition of human SR cells; type: functional
# NCI-H226 = assay: Growth inhibition of human NCI-H226 cells; type: functional
# PC-3 [13] = assay: Drug uptake in cytoplasm of human PC3 cells at 5 uM by confocal microscopy; type: ADME, cell-based; settings: pc-3, 5 µM
# Summary of the method: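 PC-3 cells were plated overnight on fibronectin/[…]-coated slides and treated with 5 μM compound or DMSO for 1-6 h. Cells were PBS-washed, fixed in 4% formaldehyde, and stained with propidium iodide (nuclei) and anti-DNMT3a or anti-DNMT3b antibody. The compound was excited at 725 nm by multiphoton laser and imaged through a 500-550 nm filter by confocal microscopy.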
# PC-3 [14] = assay: Antitumor activity against human PC3 cells xenografted in athymic BALB/c mouse assessed as reduction in tumor volume at 10 mg/kg, ip dosed every other day for 28 days relative to untreated control; type: functional; parameters: scale not given: the % may be the effect or the level left; settings: route intraperitoneal
# Summary of the method: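 Male athymic Balb/c nude mice (18-22 g) got 3 × 10⁶ PC-3 cells subcutaneously in the right axillary region. After one week they were randomized into two groups of four. Dosing was 10 mg/kg ip or vehicle once every other day for 28 days. Vehicle was DMSO stock diluted in 1:1 PEG 400/PBS. Tumour volume was measured by caliper as length × width × height/2. Data are mean ± SEM (n = 4).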
# EKVX [15] = assay: Growth inhibition of human EKVX cells assessed as cell growth at 1 nM relative to untreated control; type: functional; settings: read-out: Activity; summary of the method: as §1
# SF-268 [16] = assay: Growth inhibition of human SF268 cells assessed as cell growth at 10 nM relative to untreated control; type: functional; settings: read-out: Activity
# SNB-19 = assay: Growth inhibition of human SNB19 cells assessed as cell growth at 10 nM relative to untreated control; type: functional; settings: read-out: Activity
# SNB-75 = assay: Growth inhibition of human SNB75 cells assessed as cell growth at 10 nM relative to untreated control; type: functional; settings: read-out: Activity
# U-251 = assay: Growth inhibition of human U251 cells assessed as cell growth at 10 nM relative to untreated control; type: functional; settings: read-out: Activity
# LOX IMVI [17] = assay: Growth inhibition of human LOXIMVI cells assessed as cell growth at 10 nM relative to untreated control; type: functional; settings: read-out: Activity
# UACC-257 [18] = assay: Growth inhibition of human UACC257 cells assessed as cell growth at 10 nM relative to untreated control; type: functional; settings: read-out: Activity
# OVCAR-5 [19] = assay: Growth inhibition of human OVCAR5 cells assessed as cell growth at 10 nM relative to untreated control; type: functional; settings: read-out: Activity
# 786-0 [20] = assay: Growth inhibition of human 786-0 cells assessed as cell growth at 10 nM relative to untreated control; type: functional; settings: read-out: Activity
# A498 = assay: Growth inhibition of human A498 cells assessed as cell growth at 10 nM relative to untreated control; type: functional; settings: read-out: Activity
# SN12C = assay: Growth inhibition of human SN12C cells assessed as cell growth at 10 nM relative to untreated control; type: functional; settings: read-out: Activity
# TK-10 = assay: Growth inhibition of human TK10 cells assessed as cell growth at 10 nM relative to untreated control; type: functional; settings: read-out: Activity
# [21] = read-out: LC50 (the source's name)
smiles,measurement,setting,value
COc1ccc2c(c1)[nH]c1c(C)c(OS(=O)(=O)c3cccc4c(N(C)C)cccc34)ccc12,growth at 0.1 µM,MOLT-4,99%
same,growth at 0.1 µM,HOP-92 [1],91%
same,growth at 0.1 µM,OVCAR-5 [2],103%
same,growth at 1 µM,HL-60(TB) [3],-9%
same,growth at 1 µM,HOP-92 [4],49%
same,growth at 1 µM,SW-620 [5],24%
same,growth at 1 µM,SF-539,-30%
same,growth at 1 µM,LOX IMVI [6],31%
same,growth at 1 µM,Malme-3M,22%
same,growth at 1 µM,SK-MEL-2,50%
same,growth at 1 µM,SK-MEL-28,39%
same,growth at 1 µM,UACC-257 [7],51%
same,growth at 1 µM,OVCAR-8,44%
same,growth at 0.001 µM,MDA-MB-231,97%
same,growth at 0.01 µM,K562,98%
same,growth at 0.01 µM,EKVX [8],96%
same,growth at 0.01 µM,NCI-H460,101%
same,growth at 0.01 µM,NCI-H522,101%
same,growth at 1 µM,786-0 [9],30%
same,growth at 1 µM,RXF 393,-29%
same,growth at 1 µM,BT-549,37%
same,growth at 10 µM,CCRF-CEM,1%
same,growth at 10 µM,HCC 2998,-5%
same,growth at 10 µM,SW-620 [10],9%
same,growth at 10 µM,SF-268 [11],27%
same,growth at 10 µM,OVCAR-3,-9%
same,CC50,HL-60(TB) [12],> 100 µM
same,GI50,SR,3.51 µM
same,TGI,SR,> 100 µM
same,CC50,SR; [21],> 100 µM
same,GI50,NCI-H226,11.3 µM
same,TGI,NCI-H226,> 100 µM
same,CC50,NCI-H226; [21],> 100 µM
same,Drug uptake,PC-3 [13],Active
same,Activity,PC-3 [14],40%
same,growth at 0.001 µM,EKVX [15],99%
same,growth at 0.01 µM,SF-268 [16],111%
same,growth at 0.01 µM,SNB-19,88%
same,growth at 0.01 µM,SNB-75,118%
same,growth at 0.01 µM,U-251,98%
same,growth at 0.01 µM,LOX IMVI [17],92%
same,growth at 0.01 µM,UACC-257 [18],109%
same,growth at 0.01 µM,OVCAR-5 [19],106%
same,growth at 0.01 µM,786-0 [20],103%
same,growth at 0.01 µM,A498,83%
same,growth at 0.01 µM,SN12C,92%
same,growth at 0.01 µM,TK-10,94%
